Results taken from the EternaBench riboswitch data.

Tested on: MS2 coat protein
Test: apparent Kd, MS2 coat protein; higher = weaker binding; RNA-MaP array; FMN 200 µM where present
Procedure, shortened: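 SNAP-549-labelled MS2 coat protein, doubled from 0.7 or 1.5 nM to 3 µM, was titrated over designs transcribed by stalled E. coli RNA polymerase on Illumina sequencing-chip clusters. Titrations were run without and then with constant ligand in 100 mM Tris-HCl pH 7.5, 80 mM KCl, 4 mM MgCl2, BSA, DTT, yeast tRNA and Tween-20. The apparent Kd is the median of filtered per-cluster fits to green signal normalised to red-channel RNA signal and control-cluster median Fmax.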

[1] = designed as: OFF switch for flavin mononucleotide, no ligand
[2] = ligand present: flavin mononucleotide, designed as: OFF switch for flavin mononucleotide
[3] = designed as: ON switch for flavin mononucleotide, no ligand
[4] = ligand present: flavin mononucleotide, designed as: ON switch for flavin mononucleotide

| Sequence | apparent Kd [1] [nM] | apparent Kd [2] [nM] | apparent Kd [3] [nM] | apparent Kd [4] [nM] |
| --- | --- | --- | --- | --- |
| GAGCCCGUCGAGGAUAUACACCAUAUAUGGCUUGUAGAAGGUGACACAUGAGGAUCACCCAUGUUUGUGGUACA | 63.2 | 35 | – | – |
| UUCGUGCAGCUUUGCUGUACGCGUACAUGAGGAUCACCCAUGUAGGAUAUGGUACGCUUUGCGUGCUAGAAGGAUAUGGAGAGC | 15.7 | 16.3 | – | – |
| UGGUACUAGGGAGGAUAUGGGAAGAUACAUGAGGAUCACCCAUGUUUAAGAAUGCCGAGAGGCAACUAGAAGGCCCUAGUUCCU | – | – | 390 | 19.5 |
| AGAAAGGCAGGAUAUACAUGAGGAUCACCCAUGUUAAGAAAGUGCGAAAGCACAAGAAGUAGAAGGGCCAAGAA | 23 | 21.6 | – | – |
| GUACUAAAGCUUUGCUUUAGUCGUACAUGAGGAUCACCCAUGUAGGAUAUGGUAGGCUUUGCUUACUAGAAGGAUAGAGUGAUC | 110 | 36.1 | – | – |
| CGAUUUUUGAUCCGUUUUUUCUACAUGAGGAUCACCCAUGUGCAGGAUAUCGUGGUGUUUUACUACGAGAAGGGCAAUUUCACG | 84.8 | 198 | – | – |
| CUUUUGUGAGGAUAUUCGUAGUAGAUAAAUAAAACUAUUACGGAGAAGGCACAUGAGGAUCACCCAUGUUCCUU | 16.7 | 54.5 | – | – |
| CGAUCGUUGCAGAAGGUUAAAAUUUUAUCUACAUGUUUAACAUGAGGAUCACCCAUGUUUAUGAUGAAGGAUAUGCAAGGGUCG | 6.76 | 6.18 | – | – |
| GUCAGCUCGUGAGGAUAUACAUCACUGCUUCGGCAGUGUAUUAACAUCACAUGAGGAUCACCCAUGUAGAAGGCACGAGCUGAU | 16 | 22.7 | – | – |
| UAGCGCUGUCGAGAGGAUAUGCGGUGAUGGACAUGAGGAUCACCCAUGUUAGCGAUAGCAUUACGGUAGAAGGCUCUACAGCUGU | – | – | 245 | 36 |
| AUCAUGUAAGGAUAUCUUACAUGUGACGAAAGUCACAGUUAAGAGAAGGUACAUGAGGAUCACCCAUGUAUAAC | 27.4 | 54.9 | – | – |
| AAUGGCUGAGGAUAUACACUCACGUCUAAAAGGUUCAAAUGACAUGAGGAUCACCCAUGUAGAAGGCAGCCCGA | – | 50.2 | – | – |
| GAUUGACAAGGAUAUACAUGAGGAUCACCCAUGUGCUUCAGCUAGGAGACUAGCAUUGGUAGAAGGUGUUAAUC | 20.3 | 68.4 | – | – |
| UCUAAGCGAAUCAAGAUGGAUAGAACAUGAGGAUCACCCAUGUAGGAUAUGCUACACAAAGUGUAGCAGAAGGACAAGCUUAGA | 25.9 | 36.2 | – | – |
| UCAUCUUGUCGAGGAUAUAUUAACAUGACAUGAGACACAUGAGGAUCACCCAUGUAUUUUUUUUUAUAGAAGGCGACUAUAUGU | – | – | 32.6 | 52.9 |
| UUGUUAAGGAGAGGAUAUUGACAUGAGGAUCACCCAUGUACAUGGGAGUGUUUACUGAAUUCUUACGAGAAGGCUUACAUAUUU | 216 | 102 | – | – |
| AGUGUCAUCGAGAAGGCCUCAACAUGAGGAUCACCCAUGUUGCAAAAUGGGAGGAUAUCGCGAAAACAGCUACGUUUCGUAGCA | – | – | 40.8 | 8.79 |
| AAGAAGUCAGGAUAUGCUGCUCGUCACUUGCGUGAUGAGUAGCAGAAGGGACAUGAGGAUCACCCAUGUGGAGA | 114 | 241 | – | – |
| AGCUGUGGCCGAGGAUAUCUAAAUUCUCAAAACGAAAUAUAAUCGAACAUGAGGAUCACCCAUGUAGAGAAGGCGGUCUCAGCA | 39 | 298 | – | – |
| CAGCGAAAGUAGAAGGCAGUACUGAUACAGUACUGAGGAUAUACAUGAGGAUCACCCAUGUACUUCAGCUGGAAAUAAAUAAAU | 5.94 | 6.97 | – | – |
| GUUUUUUUUAGUUCAUACUAUAAGAUAGAAGGUGAAAUAUAGACAUGAGGAUCACCCAUGUAAUUCAAGGAUAUGUAGUUACUC | – | – | 44.1 | 24.8 |
| ACGUGACGGUGCGCGAGCGGACGGAGAAGGCAGACAUGAGGAUCACCCAUGUGAGCCUGCUAUUCUGAGGAUAUCCGUCCACAC | 30.4 | 167 | – | – |
| UCCCGGGUGCAGAAGGGAUAGGCCUAUUUUCGUGGUAUCCAAACCUAACAUGAGGAUCACCCAUGUCAGGAUAUGCCCACGGGA | 4.87 | 5.29 | – | – |
| CGACACCGGGAGAAGGCCAGACGCCGGCGCCCAAUACAACUGAGCUUAUGGAGGAUAUCCCGACAUGAGGAUCACCCAUGUAUC | – | – | 35.5 | 10.8 |

| Sequence | apparent Kd [1] [nM] | apparent Kd [2] [nM] | apparent Kd [3] [nM] | apparent Kd [4] [nM] |
| --- | --- | --- | --- | --- |
| UGCUGGGAGUCAGGAUAUACGUGGUAUGCUGAGCACAUGAGGAUCACCCAUGUAGAAGGGAUUCCGCGGUGAGAUUCCGAAACA | 6.03 | 6.62 | – | – |
| CUGGUUGUCGAGGAUAUGUCCCGGCUCGCAGUCGCAGAAGGCGACACAUGAGGAUCACCCAUGUCGGUUCGCGU | 13.8 | 13.3 | – | – |
| GGAUCGAAUGUGAGGAUAUGCUGGUCCUUGGAUCAGCAGAAGGCACAUGAGGAUCACCCAUGUUUCCACGGUCC | 127 | 869 | – | – |
| CGUUGAUAAUAUCUUCACAUGAGGAUCACCCAUGUCGCUCGACAGGAUAUAUUUGAUUUGUUUAAGUAGAAGGGUCGCAGAUGC | – | – | 157 | 130 |
| UGAUAGCACAGAGGAUAUGCGUUGUGUUCUCUCUACAUGAGGAUCACCCAUGUAGAAGGCUGUGCUAUCUAAGUCGGAAACGAU | 8.81 | 36.9 | – | – |
| AAUUCACAUGAGGAUCACCCAUGUCAGGAUAUGGUUUCACGUGUUUCUGUGCUUGAGGCCAGAAGGGACAGCUA | 65.5 | 76.5 | – | – |
| GGAUAGGACAGAGGAUAUACGUGCUAGAGAUACUAACAAAAUUUCCUCACAUGAGGAUCACCCAUGUAGAAGGCUGUCCUAUCG | 193 | 187 | – | – |
| GCACGAGACUAAGGAUAUGGAGUGUCUACAUUAAACAUGAGGAUCACCCAUGUAGAGAGUAUGAUUCAGAAGGUAGAGACGUGC | – | – | 53.6 | 25.2 |
| AAGUAGGUAGGAUAUGCAUAGAUACAGAUUCAUGUGGAACUACAUGAGGAUCACCCAUGUAGAAGGACCUAAUA | 21.1 | 29.6 | – | – |
| ACUGUUUGACUCCUCUUAUACAUGAGGAUCACCCAUGUUAUCGAGGAUAUGCAUUAGAGUGUUUAGCAGAAGGCGAUGUAAUUG | 6.72 | 14.4 | – | – |
| AUUUAAUUUAGCGAGAUCACAUGAGGAUCACCCAUGUAUAUAUAGGAUAUCAGCUCGUUUAGAGCUGAGAAGGAUAUAUACCGC | 89.8 | 147 | – | – |
| AGCUAGUGAGGAUAUACGAACAUGUCAAAAGACGUGAAAUAACAUGAGGAUCACCCAUGUAGAAGGCACUAGCA | 19.2 | 16.7 | – | – |
| AACCGUGCGGAGGAUAUUGAUAUCCCAGUCUAUCAAGAAGGCUGCACAUGAGGAUCACCCAUGUGAUCCGUGCU | 21.2 | 116 | – | – |
| GUUGACAGCACAGGAUAUGCGCAGUCUAUAUCACAUGAGGAUCACCCAUGUCGGCAACAGACCGAGCAGAAGGGUGCGAGUGUG | – | – | 235 | 39.7 |
| CAAGGGUUAGGAUAUGGACGCUUAUAUUUGUAGCGGCGAAGCCAGAAGGAACAUGAGGAUCACCCAUGUUGGGA | 60.4 | 108 | – | – |
| GCGUCUCCUGUCAGGAUAUGCACCGGCUCGCCGGCGUAGAAGGGACAUGAGGAUCACCCAUGUGGUCUACACUU | – | 339 | – | – |
| UUACUCAUGUAAGGAUAUGUAGCCGUUUCGGCUGCAGAAGGUACUAUAAUACAUGAGGAUCACCCAUGUCUUUUUAAUUUAGAC | – | – | 69.3 | 39.8 |
| CGCUAUGAUGGGUUUAAUGGAGCAUAGGAUAUGCUUGUACAUGAGGAUCACCCAUGUUAUAUUUUGCAGAAGGGUGCAUUUGCG | – | – | 284 | 95.3 |
| AUCCGACAUGAGGAUCACCCAUGUCAGGAUAUGGACUGACACCGAAAGGAUGGAGGAACCAGAAGGGACUGGGC | 32.5 | 47.8 | – | – |
| AAAUCCUACGAAGGAUAUACAAACAUGAGGAUCACCCAUGUGUGUUUCGUGUAACUGGAAUUCGGGUAGAAGGUCGUAGACAUA | 33.2 | 20.8 | – | – |
| GUAUAUAUUACAUGAGGAUCACCCAUGUCAGAACGGGUAAUCAGAAGGUAUUAUUAGAGAAAGGGUAAGGAUAUGAUUAUAUAC | – | – | 577 | 321 |
| CUUAUGUGAGGAUAUGGUGUUGGCCACAGGGAAAAGGUCCUCCAGAAGGCACAUGAGGAUCACCCAUGUAGUGA | 165 | 56.3 | – | – |
| GCGACGAAAGUCGAACGAUGUAGCAGAAGGACAUGAGGAUCACCCAUGUCAGCUGUAACAGCCAUGUAGGAUAUGCUACAUCGG | 4.09 | 5.27 | – | – |
| AGUCGGAGCAGAGGAUAUACAUGAGGAUCACCCAUGUAAAUGAAUGAAGCCAGGAAACUGGCAAUGUAGAAGGCUGCUCCGACA | 18 | 52.8 | – | – |
